Assays:
[1] = target: T1, 5-hydroxytryptamine receptor 4 (Cavia porcellus, UniProt O70528); test: Binding affinity against 5-hydroxytryptamine 4 receptor in guinea pig striatum using [3H]GR-113808 as radioligand
Summary of the method: (§1)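 Male Dunkin–Hartley guinea pig striatal membranes in 50 mM Hepes pH 7.4 (1:80 wt/vol, 800–900 μg protein) with 0.1 nM [3H]GR 113808. Nonspecific binding with 10 μM 5-HT. Incubated 30 min at 25 °C, then filtered on PEI-treated filters and counted by scintillation. 10–12 displacer concentrations; two experiments in triplicate; IC50 and Ki.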

[2] = target: T1, 5-hydroxytryptamine receptor 4; test: Displacement of [3H]GR-113808 from 5-hydroxytryptamine 4 receptor in guinea pig striatum; summary of the method: as §1
[3] = target: T2, Serotonin 3 (5-HT3) receptor (Rattus norvegicus, UniProt P35563+Q9JJ16); test: Inhibitory concentration against 5-hydroxytryptamine 3 receptor in rat entorhinal cortex using [3H]-LY 278584 as radioligand
T2 sequence (P35563 whole entry): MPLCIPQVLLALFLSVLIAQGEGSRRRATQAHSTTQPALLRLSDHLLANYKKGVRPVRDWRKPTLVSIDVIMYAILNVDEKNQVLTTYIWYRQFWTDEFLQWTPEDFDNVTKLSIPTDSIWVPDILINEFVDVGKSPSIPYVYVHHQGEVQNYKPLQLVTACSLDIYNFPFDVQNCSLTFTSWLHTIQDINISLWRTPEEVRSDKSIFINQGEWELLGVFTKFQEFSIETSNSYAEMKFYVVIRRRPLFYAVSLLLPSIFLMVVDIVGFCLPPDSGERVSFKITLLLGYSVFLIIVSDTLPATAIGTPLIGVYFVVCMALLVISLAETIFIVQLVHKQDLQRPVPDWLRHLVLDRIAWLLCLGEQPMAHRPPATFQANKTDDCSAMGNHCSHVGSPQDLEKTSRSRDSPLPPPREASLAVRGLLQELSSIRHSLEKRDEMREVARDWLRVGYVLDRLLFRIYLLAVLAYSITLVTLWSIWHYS
T2 sequence (Q9JJ16 whole entry): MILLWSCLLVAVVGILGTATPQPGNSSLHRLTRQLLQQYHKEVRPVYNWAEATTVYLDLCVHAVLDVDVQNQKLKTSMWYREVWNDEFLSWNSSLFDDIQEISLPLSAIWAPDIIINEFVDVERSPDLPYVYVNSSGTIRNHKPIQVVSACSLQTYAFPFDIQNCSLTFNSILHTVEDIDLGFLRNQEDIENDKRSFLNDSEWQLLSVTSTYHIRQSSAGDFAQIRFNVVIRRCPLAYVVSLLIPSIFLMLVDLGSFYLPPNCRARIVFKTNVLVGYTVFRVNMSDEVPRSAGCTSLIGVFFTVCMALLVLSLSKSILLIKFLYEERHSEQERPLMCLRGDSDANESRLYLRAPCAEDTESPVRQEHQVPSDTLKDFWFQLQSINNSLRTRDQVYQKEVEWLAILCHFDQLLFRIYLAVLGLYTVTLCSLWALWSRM
Summary of the method: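 Male Wistar rat entorhinal cortex membranes in 50 mM Tris-HCl with 5 mM CaCl2, 0.1% ascorbate and 10 μM pargyline (1:40 wt/vol, 500–600 μg protein), with 2 nM [3H]LY 278584. Nonspecific binding with 10 μM 5-HT.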

[4] = tested on: 5-HT4 receptor (Rattus norvegicus); test: Antagonistic activity against 5-hydroxytryptamine 4 receptor
[5] = tested on: 5-HT4 receptor (Rattus norvegicus); test: Agonistic activity against 5-hydroxytryptamine 4 receptor

T1 sequence (O70528 whole entry): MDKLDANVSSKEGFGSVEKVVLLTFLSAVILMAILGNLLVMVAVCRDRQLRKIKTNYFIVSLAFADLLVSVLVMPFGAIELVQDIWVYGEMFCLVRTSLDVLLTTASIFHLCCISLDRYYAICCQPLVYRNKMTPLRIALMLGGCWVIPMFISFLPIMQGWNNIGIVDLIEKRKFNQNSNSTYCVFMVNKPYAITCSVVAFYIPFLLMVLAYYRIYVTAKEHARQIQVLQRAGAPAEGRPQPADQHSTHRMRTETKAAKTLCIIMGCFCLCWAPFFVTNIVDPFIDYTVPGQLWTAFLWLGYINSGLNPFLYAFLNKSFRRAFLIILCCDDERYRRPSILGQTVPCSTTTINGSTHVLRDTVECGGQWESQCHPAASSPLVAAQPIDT

Structure (SMILES)	Ki [1]	IC50 [2]	IC50 [3]	pKb [4]	Intrinsic activity [5]	Ki [3]
Cc1cccc2c1n(C(C)C)c(=O)n2C(=O)NCCN1CCN(C)CC1	216 nM					
CC(C)n1c(=O)n(C(=O)NCCN2CCN(C)CC2)c2cc(F)c(N)cc21		> 1000 nM	> 1000 nM	< 6	< 0.3	
CCN1CCN(CCNC(=O)n2c(=O)n(CC)c3ccccc32)CC1	17.9 nM		> 1000 nM			
CN1CCN(CCNC(=O)n2c(=O)n(C3CC3)c3ccccc32)CC1	10.2 nM		> 1000 nM			
CCCN1CCN(CCNC(=O)n2c(=O)n(C(C)C)c3ccccc32)CC1	87.3 nM		> 1000 nM	6.89	0.68	
CCCC[N+]1(C)CCN(CCNC(=O)n2c(=O)n(C(C)C)c3ccccc32)CC1	66.3 nM		> 1000 nM	6	0.93	
C=CCn1c(=O)n(C(=O)NCCN2CCN(C)CC2)c2ccccc21		> 1000 nM	> 1000 nM	< 6	0.63	
CC(C)n1c(=O)n(C(=O)NCCN2CC[N+](C)(C)CC2)c2ccccc21	68.5 nM		> 1000 nM	< 6	0.75	
CCn1c(=O)n(C(=O)NCCN2CCN(C)CC2)c2ccccc21	75.4 nM		> 1000 nM	6.79	< 0.3	
CCn1c(=O)n(C(=O)NCCN2CCN(C(C)C)CC2)c2ccccc21	25.2 nM		> 1000 nM			
COc1ccc2c(c1)n(C(=O)NCCN1CCN(C)CC1)c(=O)n2C(C)C		> 1000 nM	> 1000 nM	< 6	< 0.3	
CCCCN1CCN(CCNC(=O)n2c(=O)n(C3CC3)c3ccccc32)CC1	13.3 nM		> 1000 nM	7.51	0.46	
CC(C)n1c(=O)n(C(=O)NCCN2CCN(Cc3ccc4c(c3)OCO4)CC2)c2ccccc21		> 1000 nM	> 1000 nM	< 6	0.3	
CC(C)n1c(=O)n(C(=O)NCN2CCN(C)CC2)c2ccccc21		> 1000 nM				309 nM
CCCN1CCN(CCNC(=O)n2c(=O)n(CC)c3ccccc32)CC1	16.9 nM		> 1000 nM			
CCCCn1c(=O)n(C(=O)NCCN2CCN(C)CC2)c2ccccc21		> 1000 nM	> 1000 nM	< 6	< 0.3	
CN1CCN(CNC(=O)n2c(=O)n(C3CC3)c3ccccc32)CC1	49.4 nM		> 1000 nM	6.19	0.53	
CCCCN1CCN(CCNC(=O)n2c(=O)n(CC)c3ccccc32)CC1	34.1 nM		> 1000 nM	7.73	< 0.3	
CCN1CCN(CCNC(=O)n2c(=O)n(C(C)C)c3ccccc32)CC1	104 nM		> 1000 nM	6.62	0.87	
CN1CCN(CCCNC(=O)n2c(=O)n(C3CC3)c3ccccc32)CC1	39.7 nM		> 1000 nM	6.4	0.46	

Structure (SMILES)	Ki [1]	IC50 [2]	IC50 [3]	pKb [4]	Intrinsic activity [5]	Ki [3]
CC(C)n1c(=O)n(C(=O)NC2CC3CCC(C2)N3C)c2ccccc21 (centres undefined)	63.9 nM					0.5 nM
CC(C)N1CCN(CCNC(=O)n2c(=O)n(C3CC3)c3ccccc32)CC1	6.7 nM		> 1000 nM			
CCCCN1CCN(CCNC(=O)n2c(=O)n(C(C)C)c3ccccc32)CC1	38.9 nM		> 1000 nM			
CN1CCN(CCNC(=O)n2c(=O)n(Cc3ccccc3)c3ccccc32)CC1		> 1000 nM	> 1000 nM	< 6	< 0.3	
CC(C)n1c(=O)n(C(=O)NCCN2CCN(C)CC2)c2cc(Cl)ccc21		> 1000 nM	> 1000 nM	< 6	0.7	
CN1CCN(CCNC(=O)n2c(=O)[nH]c3ccccc32)CC1		1000 nM	> 1000 nM	< 6	0.35	
CC(C)n1c(=O)n(C(=O)NCCN2CCN(CCCOc3ccc(F)cc3)CC2)c2ccccc21	375 nM		> 1000 nM			
CN1CCN(CCNC(=O)n2c(=O)n(C)c3ccccc32)CC1	306 nM		> 1000 nM	< 6	0.42	
CC(C)n1c(=O)n(C(=O)NCCN2CCN(C)CC2)c2cc(F)c([N+](=O)[O-])cc21		> 1000 nM	> 1000 nM			
CC(C)n1c(=O)n(C(=O)NCCN2CCN(C)CC2)c2ccccc21	91.1 nM		> 1000 nM	< 6	0.94	
CC(C)n1c(=O)n(C(=O)NCCN2CCN(Cc3ccc(F)cc3)CC2)c2ccccc21	262 nM		> 1000 nM			
CC(C)n1c(=O)n(C(=O)NN2CCN(C)CC2)c2ccccc21		> 1000 nM		< 6	< 0.3	201 nM
Cn1cc(C(=O)OCC2CCN(CCNS(C)(=O)=O)CC2)c2ccccc21	0.11 nM		> 1000 nM			
CN1CCN(CCNC(=O)n2c(=O)n(CCc3ccccc3)c3ccccc32)CC1		> 1000 nM	> 1000 nM			
CCCN1CCN(CCNC(=O)n2c(=O)n(C3CC3)c3ccccc32)CC1	8.2 nM		> 1000 nM	7.46	0.41	
CC(C)n1c(=O)n(C(=O)NCCCN2CCN(C)CC2)c2ccccc21		> 1000 nM	> 1000 nM	< 6	< 0.3	
CCCn1c(=O)n(C(=O)NCCN2CCN(C)CC2)c2ccccc21	253 nM		> 1000 nM	< 6	0.48	
C=CC[N+]1(C)CCN(CCNC(=O)n2c(=O)n(C(C)C)c3ccccc32)CC1	56.3 nM		> 1000 nM	6.28	< 0.3	
CC(C)N1CCN(CCNC(=O)n2c(=O)n(C(C)C)c3ccccc32)CC1	89.8 nM		> 1000 nM			
CC(C)n1c(=O)n(C(=O)NCCN2CCN(C)CC2)c2cc(F)ccc21	108 nM		> 1000 nM	6.88	0.67	
